Tests used:
Type in all cases: functional, organism-based
[1] = test system: Sinapis alba; experiment: Phytotoxic activity against Sinapis alba assessed as inhibition of root growth at 22 +/-2 degC after 72 hr
Procedure, shortened: (§1)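 Test solutions were made in 90% methanol and applied to filter paper in Petri dishes, with a methanol-only control. Concentrations ranged from 1 to 5000 or 10000 µmol, depending on the compound. After 72 h incubation, root and hypocotyl lengths were measured on at least three replicate plates per concentration. Percentage influence was calculated relative to a distilled-water control, and EC50 (µM) was reported with R2.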

[2] = test system: Echinochloa crus-galli; experiment: Phytotoxic activity against Echinochloa crus-galli (barnyard grass) assessed as inhibition of hypocotyl growth at 22 +/-2 degC after 72 hr; procedure, shortened: as §1
[3] = test system: Sinapis alba; experiment: Phytotoxic activity against Sinapis alba assessed as inhibition of hypocotyl growth at 22 +/-2 degC after 72 hr; procedure, shortened: as §1
[4] = test system: Echinochloa crus-galli; experiment: Phytotoxic activity against Echinochloa crus-galli (barnyard grass) assessed as inhibition of root growth at 22 +/-2 degC after 72 hr; procedure, shortened: as §1
[5] = test system: Plantago lanceolata; experiment: Phytotoxic activity against Plantago lanceolata assessed as inhibition of hypocotyl growth at 22 +/-2 degC after 72 hr; procedure, shortened: as §1
[6] = test system: Lolium perenne; experiment: Phytotoxic activity against Lolium perenne (perennial ryegrass) assessed as inhibition of hypocotyl growth at 22 +/-2 degC after 72 hr; procedure, shortened: as §1
[7] = test system: Plantago lanceolata; experiment: Phytotoxic activity against Plantago lanceolata assessed as inhibition of root growth at 22 +/-2 degC after 72 hr; procedure, shortened: as §1
[8] = test system: Lolium perenne; experiment: Phytotoxic activity against Lolium perenne (perennial ryegrass) assessed as inhibition of root growth at 22 +/-2 degC after 72 hr; procedure, shortened: as §1
[9] = test system: Achillea millefolium; experiment: Phytotoxic activity against Achillea millefolium assessed as inhibition of hypocotyl growth at 22 +/-2 degC after 72 hr; procedure, shortened: as §1
[10] = test system: Achillea millefolium; experiment: Phytotoxic activity against Achillea millefolium assessed as inhibition of root growth at 22 +/-2 degC after 72 hr; procedure, shortened: as §1
[11] = test system: Amaranthus retroflexus; experiment: Phytotoxic activity against Amaranthus retroflexus assessed as inhibition of hypocotyl growth at 22 +/-2 degC after 72 hr; procedure, shortened: as §1
[12] = test system: Trifolium repens; experiment: Phytotoxic activity against Trifolium repens assessed as inhibition of hypocotyl growth at 22 +/-2 degC after 72 hr; procedure, shortened: as §1
[13] = test system: Trifolium repens; experiment: Phytotoxic activity against Trifolium repens assessed as inhibition of root growth at 22 +/-2 degC after 72 hr; procedure, shortened: as §1
[14] = test system: Amaranthus retroflexus; experiment: Phytotoxic activity against Amaranthus retroflexus assessed as inhibition of root growth at 22 +/-2 degC after 72 hr; procedure, shortened: as §1

Structure (SMILES)	EC50 [1] [µM]	EC50 [2] [µM]	EC50 [3] [µM]	EC50 [4] [µM]	EC50 [5] [µM]	EC50 [6] [µM]	EC50 [7] [µM]	EC50 [8] [µM]	EC50 [9] [µM]	EC50 [10] [µM]	EC50 [11] [µM]	EC50 [12] [µM]	EC50 [13] [µM]	EC50 [14] [µM]
O=c1c(O[C@@H]2O[C@H](CO)[C@@H](O)[C@H](O)[C@H]2O)c(-c2ccc(O)c(O)c2)oc2cc(O)cc(O)c12 [ISOQUERCETIN]	5910	35200	9560	89100	37100	33800	54600	90100	–	–	–	–	–	–
O=c1c(O)c(-c2ccc(O)c(O)c2)oc2cc(O)cc(O)c12 [QUERCETIN]	7050	–	12800	–	–	183	–	273	–	–	–	–	–	–
Oc1cc(O)c2c(c1)O[C@H](c1ccc(O)c(O)c1)[C@@H](O)C2 [CIANIDANOL]	445	148	780	362	360	120	55	377	527	472	9300	169	433	2830

Reference: ChEMBL document CHEMBL3044905, “Level of catechin, myricetin, quercetin and isoquercitrin in buckwheat (Fagopyrum esculentum Moench), changes of their levels during vegetation and their effect on the growth of selected weeds” (J Agric Food Chem, 2009)
